According to ChEMBL document CHEMBL1156563, “Synthesis and antiproliferative evaluation of amide-containing flavone and isoflavone derivatives” (Bioorg Med Chem, 2008):

Columns and labels:
NCI-H661 = experiment: Antiproliferative activity against human NCI-H661 cells after 72 hrs by MTT assay; format: functional; settings: NCI-H661, 72 h
How it was run: (§1)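 Cells were exposed to a range of concentrations for 72 h. Compounds came from 20 mM stocks in 100% DMSO. Cells were then given MEM with 0.4 mg/mL MTT for 2 h, and formazan was read at 570 nm. GI50 was taken from percentage conversion relative to mock-treated controls and reported as mean SD of three independent experiments.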

[1] = Antiproliferative activity against human NPC-TW01 cells after 72 hrs by MTT assay; format: functional; settings: NPC-TW01, 72 h; how it was run: as §1
MT2 = experiment: Antiproliferative activity against human MT2 cells after 72 hrs by MTT assay; format: functional; settings: MT2, 72 h; how it was run: as §1
[2] = Cell cycle arrest in human NPC-TW01 cells assessed as accumulation at S phase at 10.5 uM after 72 hrs by flow cytometry; format: functional, cell-based
How it was run: (§2)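 Exponentially growing cells were treated for 72 h. Controls received complete medium with 0.5% DMSO for 72 h. Cells were fixed, incubated with RNase and stained. DNA content was measured on a FACScan flow cytometer, and the percentage of cells in each cell-cycle phase was determined.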

[3] = Cell cycle arrest in human NPC-TW01 cells assessed as accumulation at G2/M phase at 10.5 uM after 72 hrs by flow cytometry; format: functional, cell-based; how it was run: as §2
[4] = Cell cycle arrest in human NPC-TW01 cells assessed as accumulation at sub-G1 phase at 10.5 uM after 72 hrs by flow cytometry; format: functional, cell-based; how it was run: as §2
[5] = Cell cycle arrest in human NPC-TW01 cells assessed as accumulation at G0/G1 phase at 30 uM after 24 hrs by flow cytometry; format: functional, cell-based
How it was run: (§3)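 Time course in exponentially growing cells at two concentrations, sampled at the indicated times. Controls were kept in complete medium with 0.3% DMSO for the same periods. Cells were fixed, RNase-treated and stained. DNA content was read on a FACScan flow cytometer, and the percentage of cells in sub-G1, G0/G1, S and G2/M was determined.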

[6] = Cell cycle arrest in human NPC-TW01 cells assessed as accumulation at G0/G1 phase at 30 uM after 48 hrs by flow cytometry; format: functional, cell-based; how it was run: as §3
[7] = Cell cycle arrest in human NPC-TW01 cells assessed as accumulation at G0/G1 phase at 30 uM after 72 hrs by flow cytometry; format: functional, cell-based; how it was run: as §3
[8] = Cell cycle arrest in human NPC-TW01 cells assessed as accumulation at G0/G1 phase at 30 uM after 96 hrs by flow cytometry; format: functional, cell-based; how it was run: as §3
[9] = Cell cycle arrest in human NPC-TW01 cells assessed as accumulation at S phase at 30 uM after 24 hrs by flow cytometry; format: functional, cell-based; how it was run: as §3
[10] = Cell cycle arrest in human NPC-TW01 cells assessed as accumulation at S phase at 30 uM after 48 hrs by flow cytometry; format: functional, cell-based; how it was run: as §3
[11] = Cell cycle arrest in human NPC-TW01 cells assessed as accumulation at S phase at 30 uM after 72 hrs by flow cytometry; format: functional, cell-based; how it was run: as §3
[12] = Cell cycle arrest in human NPC-TW01 cells assessed as accumulation at S phase at 30 uM after 96 hrs by flow cytometry; format: functional, cell-based; how it was run: as §3
[13] = Cell cycle arrest in human NPC-TW01 cells assessed as accumulation at G2/M phase at 30 uM after 24 hrs by flow cytometry; format: functional, cell-based; how it was run: as §3
[14] = Cell cycle arrest in human NPC-TW01 cells assessed as accumulation at G2/M phase at 30 uM after 48 hrs by flow cytometry; format: functional, cell-based; how it was run: as §3
[15] = Cell cycle arrest in human NPC-TW01 cells assessed as accumulation at G2/M phase at 30 uM after 72 hrs by flow cytometry; format: functional, cell-based; how it was run: as §3
[16] = Cell cycle arrest in human NPC-TW01 cells assessed as accumulation at G2/M phase at 30 uM after 96 hrs by flow cytometry; format: functional, cell-based; how it was run: as §3
[17] = Cell cycle arrest in human NPC-TW01 cells assessed as accumulation at sub-G1 phase at 30 uM after 24 hrs by flow cytometry; format: functional, cell-based; how it was run: as §3
[18] = Cell cycle arrest in human NPC-TW01 cells assessed as accumulation at sub-G1 phase at 30 uM after 48 hrs by flow cytometry; format: functional, cell-based; how it was run: as §3
[19] = Cell cycle arrest in human NPC-TW01 cells assessed as accumulation at sub-G1 phase at 30 uM after 72 hrs by flow cytometry; format: functional, cell-based; how it was run: as §3
[20] = Cell cycle arrest in human NPC-TW01 cells assessed as accumulation at sub-G1 phase at 30 uM after 96 hrs by flow cytometry; format: functional, cell-based; how it was run: as §3
[21] = Cell cycle arrest in human NPC-TW01 cells assessed as accumulation at G0/G1 phase at 60 uM after 24 hrs by flow cytometry; format: functional, cell-based; how it was run: as §3
[22] = Cell cycle arrest in human NPC-TW01 cells assessed as accumulation at G0/G1 phase at 60 uM after 48 hrs by flow cytometry; format: functional, cell-based; how it was run: as §3
[23] = Cell cycle arrest in human NPC-TW01 cells assessed as accumulation at G0/G1 phase at 60 uM after 72 hrs by flow cytometry; format: functional, cell-based; how it was run: as §3
[24] = Cell cycle arrest in human NPC-TW01 cells assessed as accumulation at G0/G1 phase at 60 uM after 96 hrs by flow cytometry; format: functional, cell-based; how it was run: as §3
[25] = Cell cycle arrest in human NPC-TW01 cells assessed as accumulation at S phase at 60 uM after 24 hrs by flow cytometry; format: functional, cell-based; how it was run: as §3
[26] = Cell cycle arrest in human NPC-TW01 cells assessed as accumulation at S phase at 60 uM after 48 hrs by flow cytometry; format: functional, cell-based; how it was run: as §3
[27] = Cell cycle arrest in human NPC-TW01 cells assessed as accumulation at S phase at 60 uM after 72 hrs by flow cytometry; format: functional, cell-based; how it was run: as §3
[28] = Cell cycle arrest in human NPC-TW01 cells assessed as accumulation at S phase at 60 uM after 96 hrs by flow cytometry; format: functional, cell-based; how it was run: as §3
[29] = Cell cycle arrest in human NPC-TW01 cells assessed as accumulation at G2/M phase at 60 uM after 24 hrs by flow cytometry; format: functional, cell-based; how it was run: as §3
[30] = Cell cycle arrest in human NPC-TW01 cells assessed as accumulation at G2/M phase at 60 uM after 48 hrs by flow cytometry; format: functional, cell-based; how it was run: as §3
[31] = Cell cycle arrest in human NPC-TW01 cells assessed as accumulation at G2/M phase at 60 uM after 72 hrs by flow cytometry; format: functional, cell-based; how it was run: as §3
[32] = Cell cycle arrest in human NPC-TW01 cells assessed as accumulation at G2/M phase at 60 uM after 96 hrs by flow cytometry; format: functional, cell-based; how it was run: as §3
[33] = Cell cycle arrest in human NPC-TW01 cells assessed as accumulation at sub-G1 phase at 60 uM after 24 hrs by flow cytometry; format: functional, cell-based; how it was run: as §3
[34] = Cell cycle arrest in human NPC-TW01 cells assessed as accumulation at sub-G1 phase at 60 uM after 48 hrs by flow cytometry; format: functional, cell-based; how it was run: as §3
[35] = Cell cycle arrest in human NPC-TW01 cells assessed as accumulation at sub-G1 phase at 60 uM after 72 hrs by flow cytometry; format: functional, cell-based; how it was run: as §3
[36] = Cell cycle arrest in human NPC-TW01 cells assessed as accumulation at sub-G1 phase at 60 uM after 96 hrs by flow cytometry; format: functional, cell-based; how it was run: as §3

For `O=C(COc1c(-c2ccccc2)oc2ccccc2c1=O)Nc1ccc2ccccc2c1`, the GI50 (NCI-H661) was 6.5 µM, the GI50 [1] was 6.52 µM and the GI50 (MT2) was > 10 µM.
In the case of `O=C(COc1ccc2c(=O)c(-c3ccccc3)coc2c1)Nc1ccc2ccccc2c1`, the GI50 (NCI-H661) is reported as > 10 µM, the GI50 [1] is reported as 1.37 µM and the GI50 (MT2) is reported as 7.68 µM.
For `O=C(COc1ccc2c(=O)cc(-c3ccccc3)oc2c1)Nc1ccc2ccccc2c1`, the GI50 (NCI-H661) was > 10 µM, the GI50 [1] was > 10 µM and the GI50 (MT2) was > 10 µM.
In the case of `O=C(COc1ccc2oc(-c3ccccc3)cc(=O)c2c1)Nc1ccc(F)cc1`, the GI50 (NCI-H661) is reported as 1.47 µM, the GI50 [1] is reported as 0.74 µM and the GI50 (MT2) is reported as 0.47 µM. The Activity [2] was 13.6%, the Activity [3] was 5.2% and the Activity [4] was 4%. It also gave an Activity [5] of 52%, an Activity [6] of 59.8% and an Activity [7] of 71%. For the same compound, the Activity [8] was 70.7%, the Activity [9] was 27.6% and the Activity [10] was 24.2%. For the same compound, the Activity [11] was 14.7%, the Activity [12] was 15.1% and the Activity [13] was 17%. The Activity [14] was 13.4%, the Activity [15] was 9.47% and the Activity [16] was 8.6%. It also gave an Activity [17] of 3.45%, an Activity [18] of 2.59% and an Activity [19] of 4.79%. The Activity [20] was 5.62%, the Activity [21] was 51.5% and the Activity [22] was 68.3%. It also gave an Activity [23] of 73.7%, an Activity [24] of 66.7% and an Activity [25] of 26.4%. It also gave an Activity [26] of 18.4%, an Activity [27] of 15.7% and an Activity [28] of 12.8%. For the same compound, the Activity [29] was 19.8%, the Activity [30] was 10.5% and the Activity [31] was 6.64%. For the same compound, the Activity [32] was 7.78%, the Activity [33] was 2.27% and the Activity [34] was 2.87%. The Activity [35] was 4.5% and the Activity [36] was 12.7%.
In the case of `O=C(COc1c(-c2ccccc2)oc2ccccc2c1=O)Nc1ccc(F)cc1`, the GI50 (NCI-H661) is reported as > 10 µM, the GI50 [1] is reported as 9.5 µM and the GI50 (MT2) is reported as > 10 µM.
With `O=C(COc1ccc2oc(-c3ccccc3)cc(=O)c2c1)Nc1ccccc1` the GI50 (NCI-H661) was 5.6 µM, the GI50 [1] was 1.26 µM and the GI50 (MT2) was 1.43 µM.
With `O=C(COc1c(-c2ccccc2)oc2ccccc2c1=O)Nc1ccc(-c2ccccc2)cc1` the GI50 (NCI-H661) was > 10 µM, the GI50 [1] was > 10 µM and the GI50 (MT2) was > 10 µM.
Compound `COc1ccc(NC(=O)COc2ccc3c(=O)c(-c4ccccc4)coc3c2)cc1` has a GI50 (NCI-H661) of 9.53 µM, a GI50 [1] of 6.7 µM and a GI50 (MT2) of 4.55 µM.
In the case of `O=C(COc1c(-c2ccccc2)oc2ccccc2c1=O)Nc1ccccc1`, the GI50 (NCI-H661) is reported as > 10 µM, the GI50 [1] is reported as > 10 µM and the GI50 (MT2) is reported as 6.72 µM.
In the case of `COc1ccc(NC(=O)COc2c(-c3ccccc3)oc3ccccc3c2=O)cc1`, the GI50 (NCI-H661) is reported as 6.74 µM, the GI50 [1] is reported as 5.48 µM and the GI50 (MT2) is reported as > 10 µM.
In the case of `O=C(COc1ccc2c(=O)c(-c3ccccc3)coc2c1)Nc1ccc(-c2ccccc2)cc1`, the GI50 (NCI-H661) is reported as > 10 µM, the GI50 [1] is reported as 1.75 µM and the GI50 (MT2) is reported as > 10 µM.
